Results published in ChEMBL document CHEMBL1127441, “Design, synthesis, and neurochemical evaluation of 2-amino-5-(alkoxycarbonyl)-3,4,5,6-tetrahydropyridines and 2-amino-5-(alkoxycarbonyl)-1,4,5,6-tetrahydropyrimidines as M1 muscarinic receptor agonists” (J Med Chem, 1994).
pIC50: −log10 of the molar value.

Columns and labels:
Rattus norvegicus = organism: Rattus norvegicus; assay: Stimulation of phosphoinositide (PI) metabolism in rat cortex at 100 uM; assay type: functional
Method in brief: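 Rat cerebral cortex slices cross-chopped at 300 μm, preincubated in oxygenated Krebs-Henseleit buffer at 37 °C. Labeled 30 min with 0.3 mM [3H]inositol and 10 mM LiCl, then 45 min with agonist at 100 μM, or buffer for basal. Stopped with CHCl3/MeOH. Total [3H]inositol phosphates isolated on anion-exchange cartridges and counted. Given as % above basal; mean ± SEM, three independent experiments.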

[1] = target: Muscarinic acetylcholine receptor; assay: Affinity for muscarinic receptor in rat brain was measured by inhibition of [3H](R)-quinuclidinyl benzilate (QNB) binding; assay type: tissue-based
[2] = target: T1, Muscarinic acetylcholine receptor M1 (Rattus norvegicus, UniProt P08482); assay: (§1) Affinity for muscarinic receptor M1 in rat brain was measured by inhibition of [3H](R)-quinuclidinyl benzilate (QNB) binding; assay type: tissue-based
T1 sequence (P08482 whole entry): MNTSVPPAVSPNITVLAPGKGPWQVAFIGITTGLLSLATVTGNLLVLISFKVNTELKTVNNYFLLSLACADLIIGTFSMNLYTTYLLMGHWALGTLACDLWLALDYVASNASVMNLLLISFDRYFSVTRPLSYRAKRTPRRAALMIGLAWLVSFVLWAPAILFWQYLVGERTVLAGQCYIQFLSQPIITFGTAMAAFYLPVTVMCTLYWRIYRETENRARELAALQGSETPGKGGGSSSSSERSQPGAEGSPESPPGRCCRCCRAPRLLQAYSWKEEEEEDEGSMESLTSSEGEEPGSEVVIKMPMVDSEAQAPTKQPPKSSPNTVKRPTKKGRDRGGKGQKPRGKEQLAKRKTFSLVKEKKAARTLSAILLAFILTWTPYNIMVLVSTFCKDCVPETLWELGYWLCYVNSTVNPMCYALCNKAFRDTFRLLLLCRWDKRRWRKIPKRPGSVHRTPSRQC
Method in brief: (§2)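 Competition against 50 pM [3H]-(R)-QNB in rat brain membrane suspension, about 10 pM receptors (4 mg/mL protein), 40 mM Na/K phosphate pH 7.4, varying compound concentrations. Incubation 2.0 h at room temperature, then glass fiber filtration and two cold buffer washes. Nonspecific binding with 1000-fold excess atropine. IC50 from Hill plots; mean ± SEM, three independent experiments in triplicate.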

[3] = target: Muscarinic acetylcholine receptor; assay: as §1; assay type: tissue-based; method in brief: as §2

Row | Compound | IC50 [1] [µM] | pIC50 [2] | IC50 [3] [µM] | PI metabolism (Rattus norvegicus) [%]
1 | CC(C)OC(=O)C1CN=CNC1.Cl (stereo unspecified) |  |  |  | 7.2
2 | COC(=O)C1CN=CNC1.Cl (stereo unspecified) |  |  |  | 110
3 | CCCOC(=O)C1CCC(N)=NC1.Cl (stereo unspecified) | 1.7 |  |  | 51
4 | CCOC(=O)C1CN=CNC1.Cl (stereo unspecified) |  |  |  | 150
5 | C#CCOC(=O)C1CN=CNC1.Cl (stereo unspecified) |  |  |  | 230
6 | COC(=O)C1CCCC(N)=N1.Cl (stereo unspecified) |  | 3.60 |  | 8.1
7 | CCCOC(=O)C1CN=CNC1.Cl (stereo unspecified) |  |  |  | 7.1
8 | C#CCOC(=O)C1CCC(N)=NC1.Cl (stereo unspecified) | 2.3 |  |  | 120
9 | C[N+](C)(C)CCOC(N)=O.[Cl-] [CARBACHOL] |  |  |  | 470

Now from value to compound, other results behind:

Row | IC50 [1] [µM] | pIC50 [2] | IC50 [3] [µM] | Compound | PI metabolism (Rattus norvegicus) [%]
10 | 22 |  |  | COC(=O)C1CN=C(N)NC1.Cl (stereo unspecified) | 81
11 | 4.3 |  |  | CCOC(=O)C1CCC(N)=NC1.Cl (stereo unspecified) | 31
12 |  | 3.92 |  | COC(=O)C1CCN=C(N)C1.Cl (stereo unspecified) | 9
13 |  |  | 4300 | COC(=O)C1CCN=C(N)N1.Cl (stereo unspecified) | 
14 | 31 |  |  | C#CCOC(=O)C1CN=C(N)NC1.Cl (stereo unspecified) | 150
15 | 8.2 |  |  | CCOC(=O)C1CN=C(N)NC1.Cl (stereo unspecified) | 28
16 | 29 |  |  | CC(C)OC(=O)C1CN=C(N)NC1.Cl (stereo unspecified) | 23
17 | 4.8 |  |  | CCCOC(=O)C1CN=C(N)NC1.Cl (stereo unspecified) | 4.3
18 |  | 3.49 |  | COC(=O)C1CCCN=C1N.Cl (stereo unspecified) | -5.5
19 | 10 |  |  | COC(=O)C1CCC(N)=NC1.Cl (stereo unspecified) | 260
